Measured values from different studies.
Lines come from different studies, so protocols differ.

NCc1ccc(-c2nn(Cc3ccncc3)c3ccccc23)o1 gave an AUC(0-t) of 314 ng·h/mL (male CD-1 mouse, plasma; oral, 10 mg/kg).
Cc1ncsc1-c1ccc([C@H](CC(=O)N2CC3(C2)CN(c2ccc(C#Cc4ccc(C(=O)N5CCC(n6cc(-c7ccc8c(c7)CCN8C(=O)Cc7cccc(OC(F)(F)F)c7)c7c(N)ncnc76)CC5)cc4)cn2)C3)NC(=O)[C@@H]2C[C@@H](O)CN2C(=O)[C@@H](NC(=O)C2(F)CC2)C(C)(C)C)cc1 has an AUC(0-t) of 5920 ng·h/mL (male C57BL/6 mouse, plasma; intravenous, 1 mg/kg).
For CN(C)C(=O)c1cc2cnc(Nc3ccc(-c4ccc5c(=O)cc(N6CCOCC6)oc5c4)cc3)nc2n1C1CCCC1.Cl, the AUC(0-t) was 7480 ng·h/mL (BALB/c mouse, plasma; oral, 20 mg/kg).
The AUC(0-t) of Cc1ncsc1-c1ccc([C@H](C)NC(=O)[C@@H]2C[C@@H](O)CN2C(=O)[C@@H](NC(=O)CCCCCCCCCCC(=O)NCCCn2cc(-c3ccc4c(c3)CCN4C(=O)Cc3cccc(OC(F)(F)F)c3)c3c(N)ncnc32)C(C)(C)C)cc1 is reported as 835 ng·h/mL (mouse, plasma; intravenous, 1 mg/kg).
OCc1ccc(-c2nn(Cc3ccccc3)c3ccccc23)o1 gave an AUC(0-t) of 1070 ng·h/mL (male CD-1 mouse, plasma; intravenous, 5 mg/kg).
The AUC(0-t) of Cc1cc(-c2ccnc3[nH]cc(F)c23)cc(F)c1[C@@]1(O)[C@H](C)CN(C2CCS(=O)(=O)CC2)C[C@@H]1C is reported as 3020 ng·h/mL (male CD-1 mouse, plasma; intravenous, 1 mg/kg).
The AUC(0-t) of Cc1ccc(OCC(=O)N[C@@H](Cc2c[nH]c3ccccc23)C(=O)OC(C)C)cc1 is reported as 3260 ng·h/mL (male Sprague-Dawley mouse, plasma; oral, 20 mg/kg).
Cc1nc2ccc(OCc3ccc(C(F)(F)F)cc3)cc2[nH]1 gave an AUC(0-t) of 3800 ng·h/mL (male BALB/c mouse, plasma; intravenous, 1 mg/kg).
NCc1ccc(-c2nn(Cc3ccccc3)c3ccccc23)o1 gave an AUC(0-t) of 9120 ng·h/mL (male CD-1 mouse, plasma; intraperitoneal, 30 mg/kg).
The AUC(0-t) of C[C@@H](CN1CCC(n2c(=O)[nH]c3cc(Cl)ccc32)CC1)NC(=O)c1ccc2ccccc2c1 is reported as 11.9 ng·h/mL (male CD-1 mouse, plasma; intravenous, 1 mg/kg, single dose).
With COC1=CC(c2ccc[nH]2)=N/C1=C\c1[nH]c(Cc2ccc(OC(F)(F)F)cc2)cc1Cc1ccc(OC(F)(F)F)cc1 the AUC(0-t) was 84100 ng·h/mL (male CD-1 mouse, plasma; oral, 40 mg/kg, single dose).
For OCc1nc2ccc(NCc3ccc(C(F)(F)F)cc3)cc2[nH]1, the AUC(0-t) was 482 ng·h/mL (male BALB/c mouse, plasma; intravenous, 1 mg/kg).
Cc1ncsc1-c1ccc([C@H](C)NC(=O)[C@@H]2C[C@@H](O)CN2C(=O)[C@@H](NC(=O)CCCCCCCCC(=O)N2CCC(n3cc(-c4ccc5c(c4)CCN5C(=O)Cc4cccc(OC(F)(F)F)c4)c4c(N)ncnc43)CC2)C(C)(C)C)cc1 gave an AUC(0-t) of 1240 ng·h/mL (male C57BL/6 mouse, plasma; intravenous, 1 mg/kg).
The AUC(0-t) of COC1=CC(c2ccc[nH]2)=N/C1=C\c1cc(Cc2ccc(OC(F)(F)F)cc2)c(C)[nH]1.Cl is reported as 101000 ng·h/mL (male CD-1 mouse, liver; oral, 40 mg/kg, single dose).
For Cc1cc(-c2ccnc3[nH]cc(F)c23)cc(F)c1[C@@]1(O)[C@H](C)CN(C(=O)CN)C[C@@H]1C, the AUC(0-t) was 18400 ng·h/mL (male CD-1 mouse, plasma; intravenous, 1 mg/kg).
CCOC(=O)c1c(NC(=O)CNC(C)C)sc2c1CCCCC2 has an AUC(0-t) of 300 ng·h/mL (male mouse, plasma; intraperitoneal, 5 mg/kg, single dose).
The AUC(0-t) of O=C1CCC(N2Cc3cc(C4CCN(Cc5ccccc5)CC4)ccc3C2=O)C(=O)N1 (stereo not drawn) is reported as 594 ng·h/mL (male CD-1 mouse, plasma; oral, 3 mg/kg).
CCCC[C@@H](NC(=O)[C@@H](Cc1cn(C(=O)OC)c2ccccc12)NC(=O)[C@H](CC(C)(C)C)NC(=O)N1[C@H](C)CCC[C@@H]1C)C(=O)O has an AUC(0-t) of 225 ng·h/mL (male CD-1 mouse, plasma; intravenous, 3 mg/kg).
